Tests used:
[1] = tested on: Leishmania donovani; assay: Antileishmanial activity against Leishmania donovani LV9 promastigotes after 96 hrs by MTT assay; assay type: functional, organism-based; settings: LV9, 96 h
How it was run: (§1)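 Promastigotes recovered from liquid-nitrogen cryopreservation were exposed to compounds for 96 h. Parasite viability was read by MTT.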

[2] = tested on: Leishmania infantum; assay: Antileishmanial activity against Leishmania infantum D.SCH promastigotes after 96 hrs by MTT assay; assay type: functional, organism-based; how it was run: as §1
[3] = tested on: Leishmania major; assay: Antileishmanial activity against Leishmania major LV39 promastigotes after 96 hrs by MTT assay; assay type: functional, organism-based; settings: LV39, 96 h; how it was run: as §1
[4] = tested on: Leishmania donovani; assay: Antileishmanial activity against Leishmania donovani LV9 amastigotes infected in mouse RAW 264.7 cells after 72 hrs by MTT assay; assay type: functional, organism-based
How it was run: (§2)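 RAW 264.7 macrophages infected in vitro with stationary-phase promastigotes, seeded at 1 × 10^5 cells per well in RPMI with 10% fetal calf serum and held 24 h at 37 °C for amastigote transformation. Compounds added, duplicate wells, 72 h at 37 °C. Cells lysed with 0.008% SDS, then post-lysis medium added and plates held 3-4 days at 25 °C. Recovered promastigotes quantified by MTT.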

[5] = tested on: Leishmania infantum; assay: Antileishmanial activity against Leishmania infantum D.SCH amastigotes infected in mouse RAW 264.7 cells after 72 hrs by MTT assay; assay type: functional, organism-based; how it was run: as §2
[6] = tested on: RAW264.7; assay: Cytotoxicity against mouse macrophage RAW264.7 cells after 48 hrs by MTT assay; assay type: cell-based; settings: RAW264.7, 48 h
How it was run: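 Noninfected RAW 264.7 cells were run in parallel with the intracellular amastigote assay and exposed to compounds for 48 h. Viable cells were quantified by MTT.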

[7] = tested on: Plasmodium falciparum; assay: Antiplasmodial activity against chloroquine-sensitive Plasmodium falciparum 3D7 after 48 hrs as reduced [3H]phenylalanine uptake
[8] = Toxicity in human erythrocytes assessed as morphological changes at IC50 after 48 hrs by Giemsa staining; assay type: cell-based; settings: erythrocyte
[9] = Toxicity in human erythrocytes assessed as formation of echinocytes and ghost cells at 130 to 300 uM after 48 hrs by Giemsa staining; assay type: cell-based; settings: erythrocyte
[10] = Toxicity in human erythrocytes assessed as morphological changes up to 67 uM after 48 hrs by Giemsa staining; assay type: cell-based; settings: erythrocyte

Molecule C/C=C/C1=C(OC)C(=O)C(OC)=C(OC)C1=O has an IC50 [1] of 97 µM, an IC50 [2] of 74 µM and an IC50 [3] of 72 µM. The IC50 [4] was > 800 µM, the IC50 [5] was > 800 µM and the IC50 [6] was 256 µM. The IC50 [7] was > 200 µM.

COc1ccc([C@@H]2COc3c(ccc4occc34)C2)c(OC)c1O [SMIRANICIN] gave an IC50 [1] of 22.9 µM, an IC50 [2] of 11.3 µM and an IC50 [3] of 17.4 µM. The IC50 [4] was 112 µM, the IC50 [5] was 81 µM and the IC50 [6] was 193 µM. The Activity [8] was “Non-toxic”, the Activity [9] was “Toxic” and the IC50 [7] was 57.6 µM.

In the case of C/C=C/c1cc(O)c(OC)c(OC)c1, the IC50 [1] is reported as 395 µM, the IC50 [2] is reported as 267 µM and the IC50 [3] is reported as 372 µM. The IC50 [4] was > 800 µM, the IC50 [5] was > 800 µM and the IC50 [6] was 281 µM. For the same molecule, the IC50 [7] was > 200 µM.

For C/C=C/c1cc(OC)c(OC)c(O)c1OC, the IC50 [1] was 232 µM, the IC50 [2] was 198 µM and the IC50 [3] was 387 µM. The IC50 [4] was 589 µM, the IC50 [5] was > 800 µM and the IC50 [6] was 125 µM. The IC50 [7] was > 200 µM.

For COc1ccc([C@@H]2COc3c(ccc4c3C=CC(C)(C)O4)C2)c(OC)c1O [GLYASPERIN H], the IC50 [1] was 25.3 µM, the IC50 [2] was 14.2 µM and the IC50 [3] was 23.7 µM. For the same molecule, the IC50 [4] was 77 µM, the IC50 [5] was 89 µM and the IC50 [6] was 172 µM. For the same molecule, the Activity [8] was “Non-toxic”, the Activity [9] was “Toxic” and the IC50 [7] was 33.3 µM.

With C[C@@H]1[C@H](O)[C@@H](C)/C=C/C=C/C=C/C=C/C=C/C=C/C=C/[C@H](O[C@@H]2O[C@H](C)[C@@H](O)[C@H](N)[C@@H]2O)C[C@@H]2O[C@](O)(C[C@@H](O)C[C@@H](O)[C@H](O)CC[C@@H](O)C[C@@H](O)CC(=O)O[C@H]1C)C[C@H](O)[C@H]2C(=O)O [AMPHOTERICIN B] the IC50 [2] was 0.02 µM, the IC50 [3] was 0.03 µM and the IC50 [4] was 0.04 µM. For the same molecule, the IC50 [5] was 0.04 µM.

Molecule COc1ccc([C@@H]2COc3c(ccc(O)c3CC=C(C)C)C2)c(OC)c1O has an IC50 [1] of 6.9 µM, an IC50 [2] of 9.2 µM and an IC50 [3] of 7.9 µM. It also gave an IC50 [4] of 99 µM, an IC50 [5] of 109 µM and an IC50 [6] of 218 µM. The Activity [10] was “Non-toxic” and the IC50 [7] was 10.3 µM.
